Data set [1] relates to A549. Kind of data set: Growth inhibition of human A549 cells at 5 uM after 24 hrs by MTT assay relative to control. The data set is classed as functional. To be noted: A549, 24 h, read-out: GI. An outline of the steps: (§1)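 Monolayers seeded 24 h before treatment, then exposed to compound, with DMEM or RPMI 1640 plus 10% FBS as growth medium. MTT (5 mg mL–1 stock) incubated 2–4 h at 37 °C, formazan dissolved in DMSO, and absorbance read at 570 nm. Growth inhibition reported as % of control.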
(Formazan colour is commonly taken as a measure of viable cells.)

The subject of data set [2] is KB. The experiment in a line: Growth inhibition of human KB cells at 10 uM after 24 hrs by MTT assay relative to control. To be noted: read-out: GI. In kind it is functional. An outline of the steps:
as §1

The subject of data set [3] is MCF7. Kind of data set: Growth inhibition of human MCF7 cells at 10 uM after 24 hrs by MTT assay relative to control. The data set is classed as functional. To be noted: MCF7, 24 h, read-out: GI. An outline of the steps: as §1
Data set [4] deals with A549. The experiment in a line: Growth inhibition of human A549 cells at 10 uM after 24 hrs by MTT assay relative to control. In kind it is functional. To be noted: A549, 24 h, read-out: GI. In outline:
as §1

The test system of another data set is L02. Kind of data set: Cytotoxicity against human LO2 cells assessed as reduction in cell growth at 5 to 10 uM after 24 hrs by MTT assay. In kind it is cell-based. To be noted: l02, 24 h.
The subject of data set [5] is HepG2. The experiment in a line: Growth inhibition of human HepG2 cells at 5 uM after 24 hrs by MTT assay relative to control. In kind it is functional. To be noted: HepG2, 24 h, read-out: GI. In outline:
as §1

The subject of data set [6] is MCF7. Kind of data set: Growth inhibition of human MCF7 cells at 5 uM after 24 hrs by MTT assay relative to control. In kind it is functional. To be noted: MCF7, 24 h, read-out: GI. In outline:
as §1

Data set [7] has as its system HeLa. Kind of data set: Growth inhibition of human HeLa cells at 5 uM after 24 hrs by MTT assay relative to control. In kind it is functional. To be noted: read-out: GI. In outline: as §1
The subject of data set [8] is HCT-116. The experiment in a line: Growth inhibition of human HCT116 cells at 10 uM after 24 hrs by MTT assay relative to control. In kind it is functional. To be noted: HCT-116, 24 h, read-out: GI. In outline:
as §1

For data set [9], the system named is HepG2. The experiment in a line: Growth inhibition of human HepG2 cells at 10 uM after 24 hrs by MTT assay relative to control. To be noted: HepG2, 24 h, read-out: GI. The data set is classed as functional. An outline of the steps: as §1
The subject of data set [10] is HCT-116. Kind of data set: Growth inhibition of human HCT116 cells at 2.5 uM after 24 hrs by MTT assay relative to control. The data set is classed as functional. To be noted: HCT-116, 24 h, read-out: GI. An outline of the steps: as §1
Data set [11] concerns KB. Kind of data set: Growth inhibition of human KB cells at 5 uM after 24 hrs by MTT assay relative to control. To be noted: read-out: GI. In kind it is functional. In outline: as §1
Data set [12] has as its system HCT-116. The experiment in a line: Growth inhibition of human HCT116 cells at 5 uM after 24 hrs by MTT assay relative to control. To be noted: HCT-116, 24 h, read-out: GI. The data set is classed as functional. In outline:
as §1

Data set [13] has as its system HCT-116. The experiment in a line: Potentiation of cisplatin-induced antiproliferative activity against human HCT116 cells assessed as cell growth inhibition at 2.5 uM preincubated for 24 hrs followed by 2.5 uM cisplatin addition and measured after 48 hrs by MTT assay (reference value: 26.98 +/-2.84%). The data set is classed as functional. To be noted: read-out: GI.

Data set [14] deals with HeLa. The experiment in a line: Growth inhibition of human HeLa cells at 10 uM after 24 hrs by MTT assay relative to control. In kind it is functional. To be noted: read-out: GI. An outline of the steps:
as §1

Consider `CS(=O)(=O)c1ccc(-c2cnc3[nH]cc(-c4nnc(-c5ccc(F)cc5)o4)c(=O)c3c2)cc1`, for which the inhibition of growth at 5 µM in the data set on A549 [1] came out at 3.11%; in the data set with HepG2 [5] it was 9.45%; in the data set on MCF7 [6] it was 3.78%; in the data set with HeLa [7] it was 8.47%; in the data set on KB [11] it was 2.55%; with HCT-116 [12] it was 14.9%. Moreover, the inhibition of growth at 10 µM with KB [2] is 7.58%; with MCF7 [3], 8.1%; with A549 [4], 3.59%; in the data set on HCT-116 [8], 18.6%; in the data set with HepG2 [9] it was 11.1%; with HeLa [14] it was 15.7%. Also, the Activity result in the data set on L02 is given as “Non-Toxic”. Moreover, the inhibition of growth at 2.5 µM in the data set on HCT-116 [10] came to 10.7%; in the data set with HCT-116 [13], 39.5%.

Regarding `O=c1c(-c2nnc(-c3ccc(F)cc3)o2)c[nH]c2ncc(-c3cccnc3)cc12`, the Activity entry with L02 was “Non-Toxic”. The inhibition of growth at 10 µM in the data set with HCT-116 [8] turned out to be 19.7%. For the same molecule, the inhibition of growth at 2.5 µM worked out at 9.87% in the data set with HCT-116 [10] and 20.1% with HCT-116 [13]. In addition, the inhibition of growth at 5 µM with HCT-116 [12] amounted to 11.1%.

For the molecule `CS(=O)(=O)c1ccc(-c2cnc3[nH]cc(-c4nnc(-c5ccc(Cl)cc5)o4)c(=O)c3c2)cc1`, the inhibition of growth at 5 µM was found to be 23.8% in the data set on A549 [1]; 11.2% in the data set with HepG2 [5]; 0.86% in the data set on MCF7 [6]; 1.07% in the data set with HeLa [7]; 2.15% in the data set on KB [11]; 16.4% with HCT-116 [12]. For the same molecule, the inhibition of growth at 10 µM in the data set on KB [2] amounted to 9.3%; with MCF7 [3] it was 13.1%; in the data set with A549 [4], 26.8%; in the data set with HCT-116 [8], 17%; with HepG2 [9], 11.6%; in the data set on HeLa [14], 1.64%. In addition, the Activity result with L02 is on record as “Non-Toxic”. Moreover, the inhibition of growth at 2.5 µM in the data set with HCT-116 [10] worked out at 2.06%; in the data set on HCT-116 [13], 24.9%.

As for `N#Cc1ccc(-c2cnc3[nH]cc(-c4nnc(-c5ccc(F)cc5)o4)c(=O)c3c2)cc1`, the Activity result with L02 was “Non-Toxic”. The inhibition of growth at 10 µM with HCT-116 [8] came out at 18.9%. The figures for the inhibition of growth at 2.5 µM in the data set with HCT-116 [10] and in the data set on HCT-116 [13] were 10.2% and 25.6%, respectively. In the data set with HCT-116 [12], the inhibition of growth at 5 µM turned out to be 12.6%.

Regarding `O=c1c(-c2nnc(-c3ccc(F)cc3)o2)c[nH]c2ncc(-c3ccncc3)cc12`, the Activity entry in the data set with L02 is “Non-Toxic”. Besides, the inhibition of growth at 10 µM in the data set with HCT-116 [8] came to 20.5%. For the same molecule, the inhibition of growth at 2.5 µM stood at 7.54% in the data set on HCT-116 [10] and 19.6% with HCT-116 [13]. Besides, the inhibition of growth at 5 µM with HCT-116 [12] was determined as 10.9%.

Consider `N#Cc1ccc(-c2cnc3[nH]cc(-c4nnc(-c5ccc(Cl)cc5)o4)c(=O)c3c2)cc1`, for which the inhibition of growth at 5 µM in the data set on A549 [1] worked out at 7.6%; in the data set on HepG2 [5], 11.5%; with MCF7 [6], 4.65%; in the data set on HeLa [7], 4.8%; with KB [11] it was 7.35%; in the data set on HCT-116 [12], 17.9%. For the same molecule, the inhibition of growth at 10 µM in the data set on KB [2] was 9.73%; in the data set with MCF7 [3], 19.7%; in the data set with A549 [4] it was 12.5%; in the data set on HCT-116 [8], 18.3%; in the data set with HepG2 [9], 12.7%; with HeLa [14], 13.7%. For the same molecule, the Activity entry with L02 is given as “Non-Toxic”. Besides, the inhibition of growth at 2.5 µM in the data set with HCT-116 [10] worked out at 13.7%; in the data set with HCT-116 [13], 35.4%.

`CS(=O)(=O)c1ccc(-c2cnc3[nH]cc(-c4nnc(-c5cccnc5)o4)c(=O)c3c2)cc1`: the Activity result in the data set on L02 was “Non-Toxic”. Further, the inhibition of growth at 10 µM in the data set on HCT-116 [8] turned out to be 14.7%. Moreover, the inhibition of growth at 2.5 µM was determined as 4.32% in the data set on HCT-116 [10] and 28.6% with HCT-116 [13]. Moreover, the inhibition of growth at 5 µM in the data set with HCT-116 [12] was 9.26%.

For `CS(=O)(=O)c1ccc(-c2cnc3[nH]cc(-c4nnc(-c5ccccc5)o4)c(=O)c3c2)cc1`, the inhibition of growth at 5 µM turned out to be 8.17% with A549 [1]; 5.46% with HepG2 [5]; 1.38% in the data set on MCF7 [6]; 8.58% with HeLa [7]; 4.38% in the data set on KB [11]; 8.6% in the data set with HCT-116 [12]. Besides, the inhibition of growth at 10 µM in the data set with KB [2] was 5.2%; in the data set on MCF7 [3], 2.83%; in the data set on A549 [4] it was 9.51%; with HCT-116 [8] it was 15.7%; in the data set with HepG2 [9], 6.98%; in the data set on HeLa [14], 17.5%. In addition, the Activity result in the data set with L02 is given as “Non-Toxic”. The inhibition of growth at 2.5 µM in the data set with HCT-116 [10] stood at 0.53%; in the data set with HCT-116 [13], 27.2%.

As for `O=c1c(-c2nnc(-c3ccc(Cl)cc3)o2)c[nH]c2ncc(-c3cccnc3)cc12`, the Activity result with L02 is “Non-Toxic”. Besides, in the data set on HCT-116 [8], the inhibition of growth at 10 µM was found to be 11.8%. Also, the results for the inhibition of growth at 2.5 µM in the data set on HCT-116 [10] and with HCT-116 [13] were 10.4% and 20.1%, respectively. In the data set with HCT-116 [12], the inhibition of growth at 5 µM was found to be 15.9%.

For the molecule `CS(=O)(=O)c1ccc(-c2cnc3[nH]cc(-c4nnc(-c5ccccn5)o4)c(=O)c3c2)cc1`, the Activity entry with L02 was “Non-Toxic”. Further, the inhibition of growth at 10 µM with HCT-116 [8] was found to be 16.2%. Also, the inhibition of growth at 2.5 µM with HCT-116 [10] turned out to be 5.37%; in the data set on HCT-116 [13], 34.3%. Besides, the inhibition of growth at 5 µM in the data set on HCT-116 [12] was 11.3%.

As to `CS(=O)(=O)c1ccc(-c2cnc3[nH]cc(-c4nnc(-c5ccncc5)o4)c(=O)c3c2)cc1`, the inhibition of growth at 5 µM with A549 [1] was found to be 6.76%; in the data set on HepG2 [5] it was 3.49%; in the data set with MCF7 [6] it was 2.35%; with HeLa [7] it was 7.08%; with KB [11], 2.16%; with HCT-116 [12] it was 5.61%. The inhibition of growth at 10 µM in the data set with KB [2] came to 3.02%; with MCF7 [3], 4.27%; in the data set on A549 [4] it was 12.1%; in the data set with HCT-116 [8], 7.83%; in the data set on HepG2 [9], 6.65%; in the data set on HeLa [14], 18.4%. In addition, the Activity result in the data set with L02 was “Non-Toxic”. In addition, the inhibition of growth at 2.5 µM turned out to be 2.64% with HCT-116 [10] and 29.2% with HCT-116 [13].

Turning to `O=c1c(-c2nnc(-c3ccc(Cl)cc3)o2)c[nH]c2ncc(-c3ccccc3)cc12`, the inhibition of growth at 5 µM worked out at 1.44% in the data set on A549 [1]; 5.1% in the data set with HepG2 [5]; 11.9% in the data set with MCF7 [6]; 3.55% in the data set with HeLa [7]; 2.15% with KB [11]; 12.3% with HCT-116 [12]. Also, the inhibition of growth at 10 µM in the data set on KB [2] was determined as 19.5%; in the data set with MCF7 [3], 26.9%; in the data set with A549 [4], 9.77%; with HCT-116 [8] it was 21.6%; with HepG2 [9] it was 14.9%; in the data set on HeLa [14], 31.3%. The Activity entry with L02 was “Non-Toxic”. For the same molecule, the figures for the inhibition of growth at 2.5 µM in the data set with HCT-116 [10] and with HCT-116 [13] were 9.81% and 29.8%, respectively.

The values are drawn from ChEMBL document CHEMBL4368880, “Synthesis and biological evaluation of 3-(1,3,4-oxadiazol-2-yl)-1,8-naphthyridin-4(1H)-ones as cisplatin sensitizers” (Medchemcomm, 2018).
